Source: ChEMBL document CHEMBL4627334, “Design, synthesis and biological evaluation of 4-(pyridin-4-yloxy)benzamide derivatives bearing a 5-methylpyridazin-3(2H)-one fragment” (Bioorg Med Chem Lett, 2020)
Active and inactive are the calls of the source. The rule behind the calls is not given here.

Columns and labels:
HeLa [1] = test: Antiproliferative activity against human HeLa cells assessed as reduction in cell viability after 72 hrs by MTT assay; assay type: functional, cell-based
In short: (§1)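 Cells grown in DMEM/1640 with 10% FBS, seeded at about 4×10^3 per well and held 24 h at 37 °C, 5% CO2. Compounds diluted in medium or DMSO were added for 72 h, then MTT ([…]) was added for 3.5 h at 37 °C. Formazan was dissolved in DMSO and read at 492 nm against 630 nm. Triplicate wells, three runs, IC50 calculated.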

MCF7 [2] = test: Antiproliferative activity against human MCF7 cells assessed as reduction in cell viability after 72 hrs by MTT assay; assay type: functional, cell-based; in short: as §1
A549 [3] = test: Antiproliferative activity against human A549 cells assessed as reduction in cell viability after 72 hrs by MTT assay; assay type: functional, cell-based; settings: A549, 72 h; in short: as §1
[4] = target: Hepatocyte growth factor receptor (Homo sapiens, UniProt P08581); test: Inhibition of cMET (unknown origin) using FAM-labeled peptide as substrate pre-incubated for 5 to 10 mins followed by substrate addition and measured after 30 to 60 mins by mobility shift assay
MCF7 [5] = test: Potency index, ratio of golvatinib IC50 to test compound IC50 for antiproliferative activity against human MCF7 cells; assay type: functional
HeLa [6] = test: Antiproliferative activity against human HeLa cells assessed as inhibition of cell proliferation at 1.23 umol/L after 72 hrs by MTT assay relative to control; assay type: functional
In short: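 Cells were cultured in medium with 10% FBS and seeded near 4×10^3 per well, 24 h before dosing. MTT (5 µg/mL) was added for 3.5 h at 37 °C, formazan dissolved in DMSO, and absorbance read at 492/630 nm.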

A549 [7] = test: Potency index, ratio of golvatinib IC50 to test compound IC50 for antiproliferative activity against human A549 cells; assay type: functional
HeLa [8] = test: Induction of apoptosis in human HeLa cells after 12 hrs by acridine orange staining based assay; assay type: functional, cell-based
In short: (§2)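 HeLa cells were treated at 1 and 5 µg/L for 12 h, then stained with acridine orange. Morphology was compared with untreated control cells, scoring cytoplasmic contraction, membrane swelling and apoptotic bodies.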

HeLa [9] = test: Induction of apoptosis in human HeLa cells assessed as increase in apoptotic bodies at 1 to 5 ug/L after 12 hrs by acridine orange staining based assay; assay type: functional, cell-based; in short: as §2
HeLa [10] = test: Potency index, ratio of golvatinib IC50 to test compound IC50 for antiproliferative activity against human HeLa cells; assay type: functional
HeLa [11] = test: Induction of apoptosis in human HeLa cells assessed as membrane swelling at 1 to 5 ug/L after 12 hrs by acridine orange staining based assay; assay type: functional, cell-based; in short: as §2
HeLa [12] = test: Induction of apoptosis in human HeLa cells assessed as cytoplasmic contraction at 1 to 5 ug/L after 12 hrs by acridine orange staining based assay; assay type: functional, cell-based; in short: as §2
[13] = Homo sapiens, HeLa, 72 h, read-out: IC50
[14] = Homo sapiens, MCF7, 72 h, read-out: IC50

Chain of Hepatocyte growth factor receptor (P08581 whole entry): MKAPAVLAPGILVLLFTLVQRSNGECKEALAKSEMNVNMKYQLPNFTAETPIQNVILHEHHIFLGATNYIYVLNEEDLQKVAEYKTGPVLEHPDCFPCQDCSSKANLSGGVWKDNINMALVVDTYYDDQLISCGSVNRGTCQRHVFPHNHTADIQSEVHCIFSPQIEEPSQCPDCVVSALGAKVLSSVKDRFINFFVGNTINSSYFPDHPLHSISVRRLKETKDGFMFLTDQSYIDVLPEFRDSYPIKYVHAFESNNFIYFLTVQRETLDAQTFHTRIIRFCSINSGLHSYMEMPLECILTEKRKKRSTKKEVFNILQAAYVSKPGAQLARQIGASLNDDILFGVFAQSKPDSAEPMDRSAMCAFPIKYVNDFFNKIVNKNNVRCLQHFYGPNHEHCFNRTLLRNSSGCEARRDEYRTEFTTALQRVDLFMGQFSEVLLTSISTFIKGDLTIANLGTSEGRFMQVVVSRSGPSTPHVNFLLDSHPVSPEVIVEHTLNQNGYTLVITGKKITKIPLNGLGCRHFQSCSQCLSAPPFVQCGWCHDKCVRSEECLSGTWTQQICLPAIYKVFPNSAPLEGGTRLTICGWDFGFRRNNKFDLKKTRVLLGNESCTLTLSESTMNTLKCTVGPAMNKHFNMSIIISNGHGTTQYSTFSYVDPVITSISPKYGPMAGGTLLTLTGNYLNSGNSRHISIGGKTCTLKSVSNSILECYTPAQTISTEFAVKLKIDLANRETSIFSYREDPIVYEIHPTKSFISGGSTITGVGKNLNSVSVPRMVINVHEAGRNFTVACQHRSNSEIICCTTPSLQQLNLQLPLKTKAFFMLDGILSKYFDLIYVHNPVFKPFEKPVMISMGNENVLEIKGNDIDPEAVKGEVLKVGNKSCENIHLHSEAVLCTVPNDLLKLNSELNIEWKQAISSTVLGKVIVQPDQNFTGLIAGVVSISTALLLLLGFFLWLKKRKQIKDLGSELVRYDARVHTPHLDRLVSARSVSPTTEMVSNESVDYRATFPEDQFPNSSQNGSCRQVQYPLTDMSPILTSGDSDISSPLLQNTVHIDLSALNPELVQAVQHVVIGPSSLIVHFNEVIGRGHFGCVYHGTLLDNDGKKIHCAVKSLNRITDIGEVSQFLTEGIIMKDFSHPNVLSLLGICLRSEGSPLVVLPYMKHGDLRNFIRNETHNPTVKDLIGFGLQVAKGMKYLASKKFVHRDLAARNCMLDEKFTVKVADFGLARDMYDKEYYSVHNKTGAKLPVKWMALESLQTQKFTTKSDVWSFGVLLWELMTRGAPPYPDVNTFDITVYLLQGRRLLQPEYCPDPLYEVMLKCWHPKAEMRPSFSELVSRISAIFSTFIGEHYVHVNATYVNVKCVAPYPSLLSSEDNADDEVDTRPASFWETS

SMILES | IC50 (HeLa [1]; [13]) [µM] | IC50 (MCF7 [2]; [14]) [µM] | IC50 (A549 [3]) [µM] | further results
Cc1cc(=O)n(-c2cccc(C(F)(F)F)c2)nc1C(=O)Nc1ccc(Oc2ccnc(C(=O)NCCCN3CCOCC3)c2)cc1 | 1.65 | 5.21 | 2.5 | IC50 [4]: > 10 µM
CCNC(=O)c1cc(Oc2ccc(NC(=O)c3nn(-c4cccc(C(F)(F)F)c4)c(=O)cc3C)cc2)ccn1 | 10.7 | 40.6 | 10 | –
Cc1cc(=O)n(-c2ccc(Br)cc2F)nc1C(=O)Nc1ccc(Oc2ccnc(C(=O)NCCCN3CCOCC3)c2)cc1 | 4.25 | 8.23 | 6.83 | IC50 [4]: > 10 µM
CCCNC(=O)c1cc(Oc2ccc(NC(=O)c3nn(-c4ccc(C)cc4)c(=O)cc3C)cc2F)ccn1 | 14.2 | 34.6 | 18 | –
CCCNC(=O)c1cc(Oc2ccc(NC(=O)c3nn(-c4ccccc4C)c(=O)cc3C)cc2F)ccn1 | 24.6 | 39.6 | 25.7 | –
Cc1cc(=O)n(-c2cccc(C(F)(F)F)c2)nc1C(=O)Nc1ccc(Oc2ccnc(C(=O)NCCc3cccs3)c2)cc1 | 885 | – | 722 | IC50 (MCF7 [2]; mcf7): Not Active
CCNC(=O)c1cc(Oc2ccc(NC(=O)c3nn(-c4ccccc4OC(F)(F)F)c(=O)cc3C)cc2)ccn1 | 3.99 | 15.5 | 5.28 | –
CCNC(=O)c1cc(Oc2ccc(NC(=O)c3nn(-c4cccc(F)c4)c(=O)cc3C)cc2)ccn1 | 6.87 | 18.9 | 7.41 | –
CCCNC(=O)c1cc(Oc2ccc(NC(=O)c3nn(-c4ccc(Br)cc4F)c(=O)cc3C)cc2F)ccn1 | 53.5 | – | 235 | IC50 (MCF7 [2]; mcf7): Not Active
Cc1cc(=O)n(-c2ccc(Br)cc2F)nc1C(=O)Nc1ccc(Oc2ccnc(C(=O)NCCc3cccs3)c2)cc1 | 387 | 969 | 585 | –
CCCNC(=O)c1cc(Oc2ccc(NC(=O)c3nn(-c4ccccc4OC(F)(F)F)c(=O)cc3C)cc2F)ccn1 | 3.69 | 7.42 | 4.22 | –
Cc1cc(=O)n(-c2ccccc2OC(F)(F)F)nc1C(=O)Nc1ccc(Oc2ccnc(C(=O)NCCCN3CCOCC3)c2)cc1 | 1.15 | 2.59 | 1.03 | Activity (HeLa [1]): Dose-dependent effect; Ratio IC50 (MCF7 [5]): 2.6 - 6.95; inhibition at 1.23 µM (HeLa [6]): > 50%; IC50 [4]: 0.807 µM; Ratio IC50 (A549 [7]): 2.6 - 6.95; Activity (HeLa [8]): Dose-dependent effect; Activity (HeLa [9]): Active; Ratio IC50 (HeLa [10]): 2.6 - 6.95; Activity (HeLa [11]): Active; Activity (HeLa [12]): Active
CNC(=O)c1cc(Oc2ccc(NC(=O)c3nn(-c4ccccc4)c(=O)cc3C)cc2F)ccn1 | – | – | 40.8 | IC50 (HeLa [1]; hela): Not Active; IC50 (MCF7 [2]; mcf7): Not Active
Cc1ccc(-n2nc(C(=O)Nc3ccc(Oc4ccnc(C(=O)NCCc5cccs5)c4)cc3)c(C)cc2=O)cc1 | 660 | – | 965 | IC50 (MCF7 [2]; mcf7): Not Active

More lines, main results first:

IC50 (HeLa [1]; [13]) [µM] | IC50 (MCF7 [2]; [14]) [µM] | IC50 (A549 [3]) [µM] | SMILES | further results
10.7 | 51.2 | 11.6 | CCNC(=O)c1cc(Oc2ccc(NC(=O)c3nn(-c4ccc(C)cc4)c(=O)cc3C)cc2)ccn1 | –
11.8 | 45.8 | 10.2 | CNC(=O)c1cc(Oc2ccc(NC(=O)c3nn(-c4cccc(C(F)(F)F)c4)c(=O)cc3C)cc2F)ccn1 | –
8 | 30 | 9.24 | CCCNC(=O)c1cc(Oc2ccc(NC(=O)c3nn(-c4cccc(C(F)(F)F)c4)c(=O)cc3C)cc2F)ccn1 | –
6.66 | 13.3 | 7.02 | CCCNC(=O)c1cc(Oc2ccc(NC(=O)c3nn(-c4cccc(F)c4)c(=O)cc3C)cc2F)ccn1 | –
9.87 | 136 | 11.8 | CNC(=O)c1cc(Oc2ccc(NC(=O)c3nn(-c4ccccc4Cl)c(=O)cc3C)cc2F)ccn1 | –
434 | – | 876 | Cc1cc(=O)n(-c2ccccc2OC(F)(F)F)nc1C(=O)Nc1ccc(Oc2ccnc(C(=O)NCCc3cccs3)c2)cc1 | IC50 (MCF7 [2]; mcf7): Not Active
– | 35.1 | 34.5 | CCNC(=O)c1cc(Oc2ccc(NC(=O)c3nn(-c4ccc(Br)cc4F)c(=O)cc3C)cc2)ccn1 | IC50 (HeLa [1]; hela): Not Active
27.3 | 44.3 | 34.8 | CCNC(=O)c1cc(Oc2ccc(NC(=O)c3nn(-c4ccccc4C)c(=O)cc3C)cc2)ccn1 | –
1.92 | 3.57 | 2.94 | Cc1ccc(-n2nc(C(=O)Nc3ccc(Oc4ccnc(C(=O)NCCCN5CCOCC5)c4)cc3)c(C)cc2=O)cc1 | IC50 [4]: > 10 µM
4.14 | 20.6 | 6.89 | CN1CCN(C2CCN(C(=O)Nc3cc(Oc4ccc(NC(=O)C5(C(=O)Nc6ccc(F)cc6)CC5)c(F)c4)ccn3)CC2)CC1 [GOLVATINIB] | inhibition at 1.23 µM (HeLa [6]): 20%
